Assay results pooled from the literature.
Compare with care: the assays were run in different laboratories.
Target: Calcium/calmodulin-dependent protein kinase type II subunit delta (CAMK2D, Homo sapiens, UniProt Q13557)

CN(c1ccnc(CNc2nc(Nc3ccc4c(c3)CC(=O)N4)ncc2C(F)(F)F)n1)S(C)(=O)=O — remaining binding (cell-free assay, competition with immobilised ligand; 1 µM): 100%
C[C@H]1CCN(c2nccc(-c3cnn4ncccc34)n2)C1 — remaining binding (binding; 1 µM): 94%
COc1cc(-c2cn(C3CCc4ccccc4N(CC(F)(F)F)C3=O)nn2)ccc1-n1ccc(C)n1 (stereo not shown) — remaining binding (cell-free assay, competition with immobilised ligand; 1 µM): 100%
COc1cnc(Nc2cccc(S(N)(=O)=O)c2)nc1N1CCN(c2ccccc2)C(=O)C1 — remaining binding (binding, competition with immobilised ligand; 1 µM): 100%
COc1ccnn2ncc(-c3ccnc(N(C)C)n3)c12 — remaining binding (binding; 1 µM): 81%
COc1cnc(Nc2cccc(S(N)(=O)=O)c2)nc1N1CCN(c2ccccc2)CC1 — remaining binding (binding, competition with immobilised ligand; 1 µM): 92%
O=C(c1ccc(Nc2nccc(-c3cc4ccccc4s3)n2)cc1)N1CCC(N2CCCC2)CC1 — remaining binding (binding, competition with immobilised ligand; 1 µM): 81%
CN(c1nccc(-c2cnn3ncccc23)n1)C1CC1 — remaining binding (binding; 1 µM): 100%
Cc1c(C(=O)O)cc(-c2ccc(C3CCNCC3)cc2)c2ccc(-c3ccc(C(F)(F)F)cc3)cc12 — remaining binding (cell-free assay, competition with immobilised ligand; 1 µM): 100%
Nc1ncc2c(n1)-c1c([nH]c3ccc(C#CC4CC4)cc13)CCCC2 — remaining binding (binding, competition with immobilised ligand; 1 µM): 95%
CNC(=O)c1ccc(Nc2ncc(C(F)(F)F)c(NCc3nccnc3N(C)S(C)(=O)=O)n2)cc1 — remaining binding (cell-free assay, competition with immobilised ligand; 0.1 µM): 83%
COc1ncc2cc3ccccc3nc2c1C#N — remaining binding (cell-free assay, competition with immobilised ligand; 5 µM): 98%
F[C@@H]1CCN(c2nccc(-c3cnn4ncccc34)n2)C1 — remaining binding (binding; 1 µM): 100%
CCS(=O)(=O)c1cc2cc(C[C@@](O)(CC(C)(C)c3ccc(F)cc3C(N)=O)C(F)(F)F)[nH]c2cn1 — remaining binding (cell-free assay, competition with immobilised ligand; 1 µM): 81%
Cc1cnc(Nc2ccc(C(=O)N3CCC(N4CCCC4)CC3)cc2)nc1-c1cc2ccccc2s1 — remaining binding (binding, competition with immobilised ligand; 1 µM): 73%
CC1CCCN1c1nccc(-c2cnn3ncccc23)n1 (stereo not shown) — remaining binding (binding; 1 µM): 100%
O=C(NCCCN1CCOCC1)c1ccc(Nc2nccc(-c3cc4ccccc4s3)n2)cc1 — remaining binding (binding, competition with immobilised ligand; 1 µM): 86%
c1cnn2ncc(-c3ccnc(N4CCC45COC5)n3)c2c1 — remaining binding (binding; 1 µM): 83%
CS(=O)(=O)c1cc(C2(NC(=O)c3cncc4c3cnn4-c3ccc(F)cc3)CC2)ccn1 — remaining binding (cell-free assay, competition with immobilised ligand; 1 µM): 76%
O=C(NCC1CCOCC1)c1n[nH]cc1NC(=O)c1c(F)cccc1F — remaining binding (binding, competition with immobilised ligand; 1 µM): 89%
N[C@H]1CCN(c2nccc(-c3cnn4ncccc34)n2)C1 — remaining binding (binding; 1 µM): 100%
Cn1nc(C(F)(F)F)cc1-c1cnc(N2CCc3cc(S(=O)(=O)Nc4c(F)cc(Cl)cc4F)cc(N4CCCC4=O)c32)nc1 — remaining binding (cell-free assay, competition with immobilised ligand; 1 µM): 99%
